Data set [1] in a line: Aqueous solubility of the substrates. The format is physicochemical. To be noted: standard form (CFO-1 N-terminus, Lys(BHQ-2)-amide C-terminus).
Data set [2] has as its target T1, Human erythrocyte calpain I (Homo sapiens, UniProt P07384).
T1 sequence (P07384 1-714): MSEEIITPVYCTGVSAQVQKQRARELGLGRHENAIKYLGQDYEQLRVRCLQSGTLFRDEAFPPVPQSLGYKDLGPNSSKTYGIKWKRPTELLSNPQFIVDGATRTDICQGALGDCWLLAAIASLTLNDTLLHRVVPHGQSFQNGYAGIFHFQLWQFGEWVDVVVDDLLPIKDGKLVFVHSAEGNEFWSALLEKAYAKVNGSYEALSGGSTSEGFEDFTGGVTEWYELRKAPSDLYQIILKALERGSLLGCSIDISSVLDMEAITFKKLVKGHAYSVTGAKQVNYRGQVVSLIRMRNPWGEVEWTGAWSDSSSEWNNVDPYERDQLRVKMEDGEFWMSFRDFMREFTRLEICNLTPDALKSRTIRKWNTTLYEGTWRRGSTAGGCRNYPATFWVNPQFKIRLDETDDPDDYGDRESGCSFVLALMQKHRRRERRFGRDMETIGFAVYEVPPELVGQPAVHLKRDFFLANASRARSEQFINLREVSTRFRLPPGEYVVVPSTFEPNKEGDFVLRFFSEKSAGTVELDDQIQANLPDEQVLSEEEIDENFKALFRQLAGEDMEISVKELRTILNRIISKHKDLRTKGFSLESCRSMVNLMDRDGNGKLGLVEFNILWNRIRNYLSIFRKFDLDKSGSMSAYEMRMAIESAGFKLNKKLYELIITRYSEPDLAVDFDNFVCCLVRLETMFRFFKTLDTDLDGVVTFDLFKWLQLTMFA
T1 sequence (P04632 1-268 partner): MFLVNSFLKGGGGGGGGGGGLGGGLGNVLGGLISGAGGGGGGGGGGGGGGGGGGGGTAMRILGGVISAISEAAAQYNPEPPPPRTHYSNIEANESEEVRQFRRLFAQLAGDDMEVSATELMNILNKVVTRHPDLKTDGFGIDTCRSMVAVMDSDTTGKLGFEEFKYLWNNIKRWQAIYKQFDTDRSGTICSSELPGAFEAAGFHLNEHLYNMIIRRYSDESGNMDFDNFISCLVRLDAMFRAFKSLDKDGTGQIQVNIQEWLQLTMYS
The format is biochemical. To be noted: pH 7.5.

Data set [3] deals with primary hippocampal neurons. The data set can be described thus: Live cell imaging of probe entry and fluorescence in primary hippocampal neurons. The format is cell-based, rat. The following applies: cA 1 μM preloaded 30 min in Ca2+-free buffer, ionomycin 5 μM then CaCl2 0.2 mM. In a few lines:
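Hippocampal neurons from E18 rat hippocampi, papain-dissociated (2 mg/mL, 30 min, 37 °C), plated at 1 × 10^5 cells/well on poly-D-lysine cover glasses and used at 9–12 DIV. Medium was Neurobasal/B27 with 1% FBS and glutamate, half-replaced on days 4 and 7. Confocal imaging at 37 °C, 20× air objective, 543 nm excitation, 560–615 nm emission, frames every 1–2 min.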

The next data set concerns trypsin. The following applies: pH 7.5.
Another data set concerns the target α-chymotrypsin (Bos taurus, UniProt P00766, DEL14-15/DEL147-148). The following applies: pH 7.5.
A further data set concerns primary cortical neurons. As to the kind of experiment: Live cell imaging of probe entry and fluorescence in primary cortical neurons. The format is cell-based, rat. To be noted: washed. In a few lines:
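Cortical neurons from E18 rat cortices, papain-dissociated (2 mg/mL, 30 min, 37 °C), plated at 1 × 10^5 cells/well on poly-D-lysine-coated chambered cover glasses in Neurobasal/B27 medium and used at 5 DIV. Confocal live imaging used a 20× air objective at 37 °C, with 543 nm excitation and emission collected at 560–615 nm. Frames were taken every 1–2 min.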

Consider EVYGM*M* [cG], for which, in data set [1], the “Solubility, in words” value is “very poorly soluble”. Regarding GSGTSS [cA], the “Effectiveness as calpain substrate, in words” value (from here on “Effectiveness”) in data set [2] is “proceeded only partially”. Also, the “Intracellular fluorescence on activation of calpain pathways by ionomycin” value in data set [3] is reported as “fluorescence was observed”. For the substance PLFAER [cW], the “Effectiveness” value in data set [2] was “far superior calpain substrate compared to cA”. Also, the “Stability to trypsin, in words” value in the data set on trypsin was “poor stability”. Regarding PLGAERP [cXa], in data set [2], the “Effectiveness” value is listed as “rather similar as a calpain substrate to its parent”. Moreover, the “Stability to chymotrypsin, in words” value at α-chymotrypsin is reported as “affected remarkably little”.

For PLLAERP [cXb], the “Effectiveness” value in data set [2] is given as “at least as an effective calpain substrate as its parent”. Further, the “Stability to chymotrypsin, in words” value on α-chymotrypsin is listed as “considerably improved chymotryptic stability”. Consider PLLAERP [cXe], for which the “Effectiveness” value in data set [2] was “improved calpain substrate”. Besides, the “Intracellular fluorescence following ionomycin” value in the data set on primary cortical neurons (cXe 2 μM 40 min, ionomycin 5 μM) is listed as “increased intracellular fluorescence”. Moreover, the “Entry into cells without transporter sequence” value in the data set with primary cortical neurons (cXe 2 μM preloaded 40 min, confocal imaging 37 °C) is “proved to enter cells without a transporter sequence”. Further, the “Stability to chymotrypsin, in words” value on α-chymotrypsin was “very much more stable to chymotrypsin”.

Regarding PLLAERP [cXf], the “Stability to chymotrypsin, in words” value on α-chymotrypsin is “little improvement”.

For PLLAERP [cXg], the “Stability to chymotrypsin, in words” value on α-chymotrypsin was “significantly improved”.

Take PLVAERP [cXc]: the “Effectiveness” value in data set [2] is on record as “dramatically reduced the effectiveness of calpain processing”. As for VVQAGI [cM], the “Solubility, in words” value in data set [1] was “very poorly soluble”. As for VVTAEA [cJ], in data set [1], the “Solubility, in words” value is “very poorly soluble”.

The values are drawn from PMC7088158 (International Journal of Peptide Research and Therapeutics, 2006).
